Our source for the Growth zone values is ChEMBL document CHEMBL1124389, “Spermexatin and spermexatol: new synthetic spermidine-based siderophore analogues” (1989).

Assay type in all cases: functional
In assay [1] the test system is Escherichia coli. As to the kind of experiment: Compound (0.2 mM) was tested for the ability to stimulate growth of Escherichia coli RW 193 at 18 h. An outline of the steps: (§1)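 Disk-diffusion growth-promotion assay on E. coli RW 193 (FepA+) or its FepA− derivative UT2300. Cells were seeded at 10⁴/mL into Luria agar containing the iron chelator EDDA. Siderophores were dissolved in ethanol at 50, 10, 1 or 0.2 mM, spotted onto sterile disks, and the ethanol was evaporated. Plates were incubated 18 h at 37 °C and scored for growth around the disks. A 10 mM FeCl₃ disk served as positive control.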

In assay [2] the test system is Escherichia coli. Briefly: Compound (0.2 mM) was tested for the ability to stimulate growth of Escherichia coli UT 2300 at 18 h. The essentials: as §1
Assay [3] has as its system Escherichia coli. As to the kind of experiment: Compound (10 mM) was tested for the ability to stimulate growth of Escherichia coli RW 193 at 18 h. The essentials: as §1
In assay [4] the test system is Escherichia coli. As to the kind of experiment: Compound (10 mM) was tested for the ability to stimulate growth of Escherichia coli UT 2300 at 18 h. The essentials:
as §1

The subject of assay [5] is Escherichia coli. Briefly: Compound (1 mM) was tested for the ability to stimulate growth of Escherichia coli RW 193 at 18 h. An outline of the steps:
as §1

Assay [6] concerns Escherichia coli. As to the kind of experiment: Compound (50 mM) was tested for the ability to stimulate growth of Escherichia coli RW 193 at 18 h. An outline of the steps: as §1
For assay [7], the system named is Escherichia coli. As to the kind of experiment: Compound (50 mM) was tested for the ability to stimulate growth of Escherichia coli UT 2300 at 18 h. An outline of the steps:
as §1

Assay [8] deals with Vibrio cholerae. As to the kind of experiment: Compound (0.2 mM) was tested for the ability to stimulate growth of Vibrio cholera 1510 at 18 h.
The subject of assay [9] is Vibrio cholerae. Briefly: Compound (0.2 mM) was tested for the ability to stimulate growth of Vibrio cholera Lou 15 at 18 h.
The test system of assay [10] is Vibrio cholerae. As to the kind of experiment: Compound (10 mM) was tested for the ability to stimulate growth of Vibrio cholera 1510 at 18 h.
Assay [11] deals with Vibrio cholerae. As to the kind of experiment: Compound (10 mM) was tested for the ability to stimulate growth of Vibrio cholera Lou 15 at 18 h.
For assay [12], the system named is Vibrio cholerae. As to the kind of experiment: Compound (1 mM) was tested for the ability to stimulate growth of Vibrio cholera 1510 at 18 h.
Assay [13] has as its system Vibrio cholerae. As to the kind of experiment: Compound (1 mM) was tested for the ability to stimulate growth of Vibrio cholera Lou 15 at 18 h.
Assay [14] deals with Vibrio cholerae. As to the kind of experiment: Compound (50 mM) was tested for the ability to stimulate growth of Vibrio cholera 1510 at 18 h.
The subject of assay [15] is Escherichia coli. Briefly: Compound (1 mM) was tested for the ability to stimulate growth of Escherichia coli UT 2300 at 18 h. An outline of the steps: as §1
For assay [16], the system named is Vibrio cholerae. Briefly: Compound (0.2 mM) was tested for the ability to stimulate growth of Vibrio cholera Lou 15 at 42h.
In assay [17] the test system is Vibrio cholerae. Briefly: Compound (10 mM) was tested for the ability to stimulate growth of Vibrio cholera Lou 15 at 42h.
The test system of assay [18] is Vibrio cholerae. Briefly: Compound (1 mM) was tested for the ability to stimulate growth of Vibrio cholera Lou 15 at 42h.
Assay [19] relates to Vibrio cholerae. As to the kind of experiment: Compound (50 mM) was tested for the ability to stimulate growth of Vibrio cholera Lou 15 at 18 h.

Molecules are shown by their SMILES.

On to `CC1OC(c2cccc(O)c2O)=NC1C(=O)NCCCN(CCCNC(=O)c1cccc(O)c1O)C(=O)C1N=C(c2cccc(O)c2O)OC1C` (centres undefined) [VIBRIOBACTIN], for which the Growth zone in [1], in assay [2], in assay [3], in [4], in assay [5] and in assay [6] was 0 mm each time. In addition, the Growth zone in assay [7] was determined as 0 mm; in [8], 0 mm; in [9] it was 32 mm; in assay [10], 0 mm; in [11], 32 mm; in assay [12], 0 mm. Besides, the Growth zone in assay [13] is 32 mm; in assay [14] it was 0 mm; in [15], 0 mm.

In the case of `CN(O)C(=O)CCCC(=O)NCCCCN(CCCNC(=O)CCCC(=O)N(C)O)C(=O)CCCC(=O)N(C)O`, the Growth zone is 0 mm in [1]; 0 mm in [2]; 10 mm in assay [3]; 10 mm in assay [4]; 0 mm in assay [5]; 18 mm in assay [6]. Further, the Growth zone was 16 mm in [7]; 0 mm in assay [8]; 0 mm in [16]; 0 mm in assay [10]; 0 mm in [17]; 0 mm in [12]. The Growth zone in assay [18] amounted to 0 mm; in [14], 12 mm; in assay [19], 12 mm; in assay [15], 0 mm.

As to `CN(O)C(=O)CCC(=O)N(CCCCNC(=O)c1cccc(O)c1O)CCCNC(=O)c1cccc(O)c1O` [SPERMEXATOL], the Growth zone worked out at 0 mm in [1]; 0 mm in assay [2]; 12 mm in assay [3]; 0 mm in assay [4]; 0 mm in [5]; 21 mm in assay [6]. The Growth zone in [7], in assay [8], in assay [16], in assay [10], in [17] and in assay [12] was 0 mm in each case. The Growth zone was determined as 0 mm in [18], 28 mm in [14], 36 mm in assay [19] and 0 mm in [15].

In the case of `O=C(N[C@H]1COC(=O)[C@@H](NC(=O)c2cccc(O)c2O)COC(=O)[C@@H](NC(=O)c2cccc(O)c2O)COC1=O)c1cccc(O)c1O` [ENTEROBACTIN], the Growth zone in assay [1] was 28 mm; in [2], 0 mm; in assay [4], 0 mm; in [5] it was 40 mm; in assay [8], 0 mm; in assay [9], 0 mm. Also, the Growth zone in assay [10] came to 0 mm; in assay [11] it was 28 mm; in assay [12], 0 mm; in assay [13], 22 mm; in assay [15] it was 0 mm.

For the compound `CN(O)C(=O)CCC(=O)NCCCCN(CCCNC(=O)CCC(=O)N(C)O)C(=O)CCC(=O)N(C)O`, the Growth zone in [1] is 0 mm; in assay [2], 0 mm; in assay [3], 0 mm; in [4] it was 0 mm; in assay [5] it was 0 mm; in assay [6] it was 12 mm. The Growth zone in assay [7] came out at 12 mm; in assay [8], 0 mm; in assay [9], 16 mm; in assay [10], 0 mm; in assay [11] it was 17 mm; in assay [12], 0 mm. In addition, the Growth zone in assay [13] was found to be 17 mm; in [14] it was 0 mm; in assay [19] it was 19 mm; in [15] it was 0 mm.
